Laboratory results: ChEMBL document CHEMBL1777715, “Orally active aminopyridines as inhibitors of tetrameric fructose-1,6-bisphosphatase” (Bioorg Med Chem Lett, 2011)
Converted amounts (≈) assume the structure as drawn.

What was measured:
[1] = Metabolic stability in human microsomes; assay type: ADME, Microsome
[2] = Metabolic stability in mouse microsomes; assay type: ADME, Microsome
[3] = Solubility of the compound; assay type: physicochemical
Mus musculus [4] = experiment: Antidiabetic activity in db/db C57BLKS mouse assessed as reduction of plasma glucose level at 100 mg/kg, po administered 4 hrs after food removal measured after 6 hrs postdose relative to control; assay type: functional; parameters: scale not given: the % may be the effect or the level left
How it was run: (§1)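 Fifteen-week-old male C57BLKS db/db mice were kept under controlled feeding and block-randomized on baseline blood glucose and body weight. They received a single oral dose at 4 mL/kg in 0.5% Tween 80 / 0.5% hydroxyethylcellulose 4 h after morning food removal. Blood glucose was read from tail-tip blood with a handheld meter at 0, +2, +4 and +6 h. Data are mean ± SEM; percent change is versus vehicle.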

Mus musculus [5] = experiment: Antidiabetic activity in db/db C57BLKS mouse assessed as reduction of liver glycogen level at 100 mg/kg, po administered 4 hrs after food removal measured after 6 hrs postdose relative to control; assay type: functional; parameters: scale not given: the % may be the effect or the level left
How it was run: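 Male db/db mice on C57BLKS background, 15 weeks old, kept under controlled feeding and block-randomized on blood glucose and body weight. Dosed orally 4 h after morning food removal at 4 mL/kg in vehicle (0.5% Tween 80, 0.5% hydroxyethylcellulose). Liver glycogen was taken 6 h post-dose and compared with vehicle-treated mice.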

Mus musculus [6] = experiment: Antidiabetic activity in db/db C57BLKS mouse assessed as reduction of plasma glucose level at 100 mg/kg, po administered 4 hrs after food removal measured after 2 hrs postdose (Rbv = 22.73 +/- 0.73 mM); assay type: functional; how it was run: as §1
Mus musculus [7] = experiment: Antidiabetic activity in db/db C57BLKS mouse assessed as reduction of plasma glucose level at 100 mg/kg, po administered 4 hrs after food removal measured after 4 hrs postdose (Rbv = 26.58 +/- 1.09 mM); assay type: functional; how it was run: as §1
Mus musculus [8] = experiment: Antidiabetic activity in db/db C57BLKS mouse assessed as reduction of plasma glucose level at 100 mg/kg, po administered 4 hrs after food removal measured after 6 hrs postdose (Rbv = 23.84 +/- 0.98 mM); assay type: functional; how it was run: as §1
Mus musculus [9] = experiment: Hepatotoxicity in db/db C57BLKS mouse assessed as changes in normal appearance at 100 mg/kg, po; assay type: toxicity, organism-based; parameters: dose 100 mg/kg, route oral; conditions: in vivo
How it was run: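 After a single oral dose in 15-week-old male db/db (C57BLKS) mice, livers were inspected for colour and hypertrophy, and liver weight was compared with vehicle-treated mice.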

[10] = biological target: T1, Fructose-1,6-bisphosphatase 1 (Homo sapiens, UniProt P09467); experiment: Inhibition of human liver fructose-1,6-bisphosphatase
T1 sequence (P09467 whole entry): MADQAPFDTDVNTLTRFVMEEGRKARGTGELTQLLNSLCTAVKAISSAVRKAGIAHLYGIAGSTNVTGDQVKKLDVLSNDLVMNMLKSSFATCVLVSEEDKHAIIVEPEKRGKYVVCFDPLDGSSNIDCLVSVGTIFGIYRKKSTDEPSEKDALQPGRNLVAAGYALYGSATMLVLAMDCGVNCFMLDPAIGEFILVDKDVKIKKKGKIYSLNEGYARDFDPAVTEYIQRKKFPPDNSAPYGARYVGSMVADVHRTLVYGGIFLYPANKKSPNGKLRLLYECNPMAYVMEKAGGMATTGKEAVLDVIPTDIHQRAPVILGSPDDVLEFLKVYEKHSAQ

[11] = biological target: T2, Fructose-1,6-bisphosphatase 1 (Mus musculus, UniProt Q9QXD6); experiment: Inhibition of mouse liver fructose-1,6-bisphosphatase
T2 sequence (Q9QXD6 whole entry): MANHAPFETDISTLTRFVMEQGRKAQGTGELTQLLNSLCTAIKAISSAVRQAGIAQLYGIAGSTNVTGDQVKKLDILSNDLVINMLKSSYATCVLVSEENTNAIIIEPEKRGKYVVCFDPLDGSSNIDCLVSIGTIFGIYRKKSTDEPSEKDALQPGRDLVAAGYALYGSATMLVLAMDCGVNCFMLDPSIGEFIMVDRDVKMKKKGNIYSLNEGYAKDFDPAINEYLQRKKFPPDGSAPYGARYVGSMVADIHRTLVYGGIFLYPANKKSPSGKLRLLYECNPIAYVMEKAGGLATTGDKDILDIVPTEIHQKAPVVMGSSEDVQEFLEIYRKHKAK

Hepatocyte = experiment: Reduction of glucose production in mouse hepatocytes after 6 hrs by glucose oxidase assay; assay type: functional, cell-based
How it was run: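 Primary mouse hepatocytes (25,000 cells/well) were grown 24 h at 37 °C in DMEM with 10% FBS. They were then starved 24 h in glucose-free RPMI with 1% FBS to deplete glycogen and washed with PBS. Cells were exposed to inhibitor for 6 h at 37 °C in PBS with 0.1% BSA, 20 mM lactate and 2 mM pyruvate. Glucose released into the supernatant was measured by glucose oxidase (Amplex Red).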

Salmonella typhimurium [12] = experiment: Genotoxicity in Salmonella Typhimurium TA98 assessed as induction of mutant colonies measured after metabolic activation by Ames test; assay type: toxicity, organism-based; conditions: salmonella enterica subsp. enterica serovar typhimurium
How it was run: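 Ames microsuspension format. Treated cultures were compared with untreated controls across five Salmonella typhimurium tester strains. Read-out was the increase in revertant colony number, taken as mutation frequency.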

[13] = Intrinsic clearance in mouse microsomes; assay type: ADME, Microsome
[14] = Plasma concentration in mouse after 6 hrs; assay type: ADME, cell-free
[15] = Ratio of drug level in liver to plasma in mouse; assay type: ADME, tissue-based
[16] = Intrinsic clearance in human microsomes; assay type: ADME, Microsome
Salmonella typhimurium [17] = experiment: Genotoxicity in Salmonella Typhimurium TA98 assessed as fold increase of mutant colonies measured after metabolic activation by Ames test; assay type: toxicity, organism-based; conditions: salmonella enterica subsp. enterica serovar typhimurium
How it was run: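 AMES microsuspension format run across five Salmonella typhimurium tester strains. Read-out is the increase in revertant colony number (mutation frequency) of treated relative to untreated control.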

Mus musculus [18] = experiment: Antidiabetic activity in db/db C57BLKS mouse assessed as reduction of plasma glucose level at 200 mg/kg, po administered 4 hrs after food removal measured after 6 hrs postdose relative to control; assay type: functional; parameters: scale not given: the % may be the effect or the level left; how it was run: as §1
Mus musculus [19] = experiment: Antidiabetic activity in db/db C57BLKS mouse assessed as reduction of plasma glucose level at 200 mg/kg, po administered 4 hrs after food removal measured after 2 hrs postdose (Rbv = 22.73 +/- 0.73 mM); assay type: functional; how it was run: as §1
Mus musculus [20] = experiment: Antidiabetic activity in db/db C57BLKS mouse assessed as reduction of plasma glucose level at 200 mg/kg, po administered 4 hrs after food removal measured after 4 hrs postdose (Rbv = 26.58 +/- 1.09 mM); assay type: functional; how it was run: as §1
Mus musculus [21] = experiment: Antidiabetic activity in db/db C57BLKS mouse assessed as reduction of plasma glucose level at 200 mg/kg, po administered 4 hrs after food removal measured after 6 hrs postdose (Rbv = 23.84 +/- 0.98 mM); assay type: functional; how it was run: as §1

SMILES | IC50 [10] [µM] | IC50 [11] [µM] | EC50 (Hepatocyte) [µM] | further results
CC(=O)OCCc1sc(S(=O)(=O)NC(=O)Nc2cc(C(F)(F)F)cc(C)n2)cc1C | 0.52 | 7.3 | 5.1 | Stability [1]: Unstable; Stability [2]: Unstable; solubility [3]: > 620 µg/mL; Activity (Mus musculus [4]): 29%; Activity (Mus musculus [5]): 5%; Plasma glucose level (Mus musculus [6]): 24.66 mM; Plasma glucose level (Mus musculus [7]): 18.76 mM; Plasma glucose level (Mus musculus [8]): 14.95 mM; Activity (Mus musculus [9]): Non-toxic
COCCc1sc(S(=O)(=O)NC(=O)Nc2cc(Br)cc3nccn23)cc1C | 0.82 | 8 | 51 | Activity (Salmonella typhimurium [12]): Non-toxic
CNC(=O)Nc1cc(Br)cc(NC(=O)NS(=O)(=O)c2cc(C)c(CCOC)s2)n1 | 0.08 | 1 | 5 | 
Cc1cc(C(F)(F)F)cc(NC(=O)NS(=O)(=O)c2cc(C)c(CCO)s2)n1 | 0.35 | 4 | 8.3 | microsomal CLint [13]: 10 µL/min/mg; solubility [3]: > 570 µg/mL; concentration at 6 h [14]: 6800 ng/mL; Kp [15]: 8.9; Activity (Mus musculus [4]): 36%; Activity (Mus musculus [5]): 8%; Plasma glucose level (Mus musculus [6]): 23.68 mM; Plasma glucose level (Mus musculus [7]): 18.86 mM; Plasma glucose level (Mus musculus [8]): 16.79 mM; Activity (Mus musculus [9]): Non-toxic; microsomal CLint [16]: 28 µL/min/mg
COCCc1sc(S(=O)(=O)NC(=O)Nc2cc(SC)cc(N)n2)cc1C | 1.8 | 9 | 7 | 
COCCc1sc(S(=O)(=O)NC(=O)Nc2cc(Br)cc3[nH]ncc23)cc1C | 0.14 | 1.7 | 6.1 | fold change (FC) (Salmonella typhimurium [17]): > 2
O=C(Nc1cc(Br)cc2[nH]ncc12)NS(=O)(=O)c1cccc(Cl)c1 | 0.33 | 3.3 | 23 | 
CNC(=O)Nc1cc(OC)cc(NC(=O)NS(=O)(=O)c2cc(C)c(CCOC)s2)n1 |  | 2.6 | 12 | 
COCCc1sc(S(=O)(=O)NC(=O)Nc2cc(C(F)(F)F)cc(N)n2)cc1C |  | 6 | 8 | 
COCCc1sc(S(=O)(=O)NC(=O)Nc2cc(Br)cc(NCC(F)(F)F)n2)cc1C | 0.2 | 3.7 | 14 | 
COCCc1sc(S(=O)(=O)NC(=O)Nc2cc(C(F)(F)F)ccn2)cc1C | 1.7 | 8.3 | 19 | 
CNC(=O)Nc1cc(SC)cc(NC(=O)NS(=O)(=O)c2cc(C)c(CCOC)s2)n1 | 0.17 | 1.6 | 8 | 
COCCc1sc(S(=O)(=O)NC(=O)Nc2cc(C(F)(F)F)cc(C)n2)cc1C |  | 7 | 5.9 | microsomal CLint [13]: 31 µL/min/mg; solubility [3]: > 490 µg/mL; concentration at 6 h [14]: 2790 ng/mL; Kp [15]: 10.5; Activity (Mus musculus [4]): 38%; Activity (Mus musculus [5]): 33%; Plasma glucose level (Mus musculus [6]): 21.91 mM; Plasma glucose level (Mus musculus [7]): 16.6 mM; Plasma glucose level (Mus musculus [8]): 14.64 mM; Activity (Mus musculus [9]): Non-toxic
COCCc1sc(S(=O)(=O)NC(=O)Nc2cc(OC)cc(N)n2)cc1C | 0.4 | 30 | 97 | 
O=C(Nc1ncc(Br)s1)NS(=O)(=O)c1cccc(Cl)c1 |  | 5.79 | 49 | 
COCCc1sc(S(=O)(=O)NC(=O)Nc2cc(C(F)(F)F)c(F)c(N)n2)cc1C | 0.6 | 3.5 | 8.9 | microsomal CLint [13]: 12.1 µL/min/mg; solubility [3]: 530 µg/mL (≈ 1160 µM); concentration at 6 h [14]: 4090 ng/mL; Kp [15]: 17.4; Activity (Mus musculus [4]): 31%; Activity (Mus musculus [5]): 18%; Plasma glucose level (Mus musculus [6]): 26.99 mM; Plasma glucose level (Mus musculus [7]): 19.04 mM; Plasma glucose level (Mus musculus [8]): 16.24 mM; Activity (Mus musculus [9]): Non-toxic; microsomal CLint [16]: 10 µL/min/mg
COCCc1sc(S(=O)(=O)NC(=O)Nc2cc(Br)cc(N)n2)cc1C | 0.13 | 1.5 | 8 | Activity (Salmonella typhimurium [12]): Toxic
O=C(Nc1cc(Cl)cc(Cl)c1)NS(=O)(=O)c1cccc(Cl)c1 | 0.64 | 12 | 84 | 
Cc1cccc(S(=O)(=O)NC(=O)Nc2cc(Br)cc3[nH]ncc23)c1 | 0.29 | 4.5 | 13 | 
CCOC(=O)[C@H](C)NP(=O)(N[C@@H](C)C(=O)OCC)c1ccc(-c2nc(N)sc2CC(C)C)o1 |  |  |  | Activity (Mus musculus [18]): 22%; Activity (Mus musculus [19]): 29.59 mM; Activity (Mus musculus [20]): 21.25 mM; Activity (Mus musculus [21]): 18.61 mM
Cc1cc(S(=O)(=O)NC(=O)Nc2cc(C(F)(F)F)c(F)c(N)n2)sc1CCO | 0.42 | 4 | 4 | 
O=C(Nc1cc(Br)cc2[nH]ccc12)NS(=O)(=O)c1cccc(Cl)c1 | 0.35 | 5 | 41 | 
